9 compounds from EPA's CvTdb concentration-time database can be followed below.

The subject of series [1] is Rat. Put plainly: concentration in plasma after dosing. The following applies: dosed: Fluorotelomer alcohol 8+2, 40 mg/kg, iv, Female, Harlan Sprague-Dawley.
The subject of series [2] is Rat. Put plainly: concentration in plasma after dosing. The following applies: dosed: Fluorotelomer alcohol 8+2, 12 mg/kg, oral, Male, Harlan Sprague Dawley.
Series [3] concerns Rat. As to the kind of experiment: concentration in kidney after dosing. Conditions: 1 h; dosed: Fluorotelomer alcohol 8+2; 80 mg/kg; oral; Female; Harlan Sprague Dawley.
In series [4] the test system is Rat. As to the kind of experiment: concentration in plasma after dosing. The following applies: 0.25 h; dosed: Wyeth-14643; 5.0 mg/kg; oral; Male; Sprague-Dawley.
Series [5] has as its system Rat. As to the kind of experiment: concentration in plasma after dosing. The following applies: 5 min; dosed: Wyeth-14643; 2.0 mg/kg; oral; Male; Sprague-Dawley.
In series [6] the test system is Rat. As to the kind of experiment: concentration in plasma after dosing. The following applies: 5 h; dosed: Wyeth-14643; 1.0 mg/kg; oral; Male; Sprague-Dawley.
Series [7] deals with Rat. Put plainly: concentration in plasma after dosing. The following applies: 20 min; dosed: Di-n-butyl phthalate; 50 mg/kg; oral; Male; Sprague-Dawley.
Series [8] deals with Rat. Put plainly: concentration in plasma after dosing. The following applies: dosed: dichloroacetic acid, 40 mg/kg, oral, Female, Harlan Sprague Dawley.
Series [9] deals with Rat. As to the kind of experiment: concentration in plasma after dosing. The following applies: dosed: dichloroacetic acid, 40 mg/kg, oral, Female, Harlan Sprague Dawley. The source holds these as a separate data set.
The next series deals with dog. The following applies: dosed: tetrachloroethylene, 72 ppm, inhalation, duration: 4 hr, male, beagle. Summed up: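 Concentration-versus-time or amount-versus-time points were compiled from published in vivo toxicokinetic studies and from two structured collections. The studies were found by PubMed searching, classifier screening and manual review. Points were mostly digitised from plot screenshots with WebPlotDigitizer, otherwise copied from tables, and kept in the reported units. Dose, route, subject details and medium were curated by hand from each paper, and sampling and analytical methods follow each source and were often unreported.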

Series [10] deals with Rat. As to the kind of experiment: concentration in kidney after dosing. The following applies: 24 h; dosed: Perfluorodecanoic acid; 10 mg/kg; oral; Female; Harlan Sprague Dawley.
Series [11] has as its system Rat. As to the kind of experiment: concentration in brain after dosing. The following applies: 24 h; dosed: Perfluorodecanoic acid; 10 mg/kg; oral; Female; Harlan Sprague Dawley.
For series [12], the system named is Rat. Put plainly: concentration in kidney after dosing. Conditions: 24 h; dosed: Perfluorodecanoic acid; 10 mg/kg; oral; Female; Harlan Sprague Dawley. The source holds these as a separate data set.
Series [13] has as its system Rat. Put plainly: concentration in brain after dosing. Conditions: 864 h; dosed: Perfluorodecanoic acid; 10 mg/kg; oral; Female; Harlan Sprague Dawley.
Series [14] has as its system Rat. As to the kind of experiment: concentration in brain after dosing. Conditions: 864 h; dosed: Perfluorodecanoic acid; 10 mg/kg; oral; Male; Harlan Sprague Dawley.
Series [15] has as its system Rat. Put plainly: concentration in heart after dosing. The following applies: 5.333 h; dosed: Thiodiglycolic Acid; 20 mg/kg; iv; Male; Harlan Sprague Dawley.
The subject of series [16] is Rat. As to the kind of experiment: concentration in heart after dosing. The following applies: 1 h; dosed: Thiodiglycolic Acid; 20 mg/kg; iv; Male; Harlan Sprague Dawley.
Series [17] relates to Rat. Put plainly: concentration in liver after dosing. Conditions: 8 h; dosed: Thiodiglycolic Acid; 20 mg/kg; iv; Female; Harlan Sprague Dawley.
Series [18] relates to Rat. As to the kind of experiment: concentration in thymus after dosing. Conditions: 2 h; dosed: Thiodiglycolic Acid; 20 mg/kg; iv; Male; Harlan Sprague Dawley.
Series [19] deals with Rat. Put plainly: concentration in plasma after dosing. Conditions: 10 h; dosed: Thiodiglycolic Acid; 20 mg/kg; iv; Male; F344.
In series [20] the test system is Rat. Put plainly: concentration in heart after dosing. Conditions: 20 min; dosed: Thiodiglycolic Acid; 20 mg/kg; iv; Female; F344.
For series [21], the system named is Rat. Put plainly: concentration in plasma after dosing. The following applies: 20 min; dosed: Thiodiglycolic Acid; 20 mg/kg; iv; Female; Harlan Sprague Dawley.
The subject of series [22] is Rat. Put plainly: concentration in thymus after dosing. Conditions: 4 h; dosed: Thiodiglycolic Acid; 20 mg/kg; iv; Female; Harlan Sprague Dawley.
Series [23] has as its system Rat. Put plainly: concentration in heart after dosing. Conditions: 6.667 h; dosed: Thiodiglycolic Acid; 20 mg/kg; iv; Female; Harlan Sprague Dawley.
Series [24] relates to Rat. As to the kind of experiment: concentration in plasma after dosing. Conditions: 18 h; dosed: Primidone; 30 mg/kg; oral; Male; F344.
The subject of series [25] is Rat. Put plainly: concentration in plasma after dosing. The following applies: 12 h; dosed: Primidone; 80 mg/kg; oral; Female; F344.
Series [26] relates to Rat. Put plainly: concentration in plasma after dosing. Conditions: 6 h; dosed: Primidone; 130 mg/kg; oral; Female; F344.
The test system of series [27] is Rat. Put plainly: concentration in plasma after dosing. Conditions: 18 h; dosed: Primidone; 30 mg/kg; oral; Female; F344.
Series [28] has as its system Rat. Put plainly: concentration in heart after dosing. The following applies: 3 h; dosed: Bis 2-Chloroethoxy Methane; 20 mg/kg; iv; Female; F344.
In series [29] the test system is Rat. As to the kind of experiment: concentration in thymus after dosing. Conditions: 20 min; dosed: Bis 2-Chloroethoxy Methane; 20 mg/kg; iv; Male; F344.
In series [30] the test system is Rat. Put plainly: concentration in liver after dosing. Conditions: 2 h; dosed: Bis 2-Chloroethoxy Methane; 20 mg/kg; iv; Male; F344.
The subject of series [31] is Rat. Put plainly: concentration in plasma after dosing. The following applies: 1 h; dosed: Bis 2-Chloroethoxy Methane; 20 mg/kg; iv; Male; F344.
The subject of series [32] is Rat. Put plainly: concentration in thymus after dosing. The following applies: 3 h; dosed: Bis 2-Chloroethoxy Methane; 20 mg/kg; iv; Female; F344.
In series [33] the test system is Rat. As to the kind of experiment: concentration in liver after dosing. The following applies: 4 h; dosed: Bis 2-Chloroethoxy Methane; 20 mg/kg; iv; Male; F344.
Series [34] relates to Rat. Put plainly: concentration in plasma after dosing. The following applies: 4 h; dosed: Bis 2-Chloroethoxy Methane; 20 mg/kg; iv; Male; F344.
Series [35] relates to Rat. As to the kind of experiment: concentration in thymus after dosing. Conditions: 5 h; dosed: Bis 2-Chloroethoxy Methane; 20 mg/kg; iv; Male; F344.
Series [36] deals with Rat. As to the kind of experiment: concentration in liver after dosing. The following applies: 2 h; dosed: Bis 2-Chloroethoxy Methane; 20 mg/kg; iv; Female; F344.

The structures appear in SMILES notation.

`OCCC(F)(F)C(F)(F)C(F)(F)C(F)(F)C(F)(F)C(F)(F)C(F)(F)C(F)(F)F` [Fluorotelomer alcohol 8+2]: the concentration in plasma in the series with Rat [1] (1 h) was 2530 ng/mL; in the series on Rat [1] (24 h), 24.5 ng/mL; in the series on Rat [2] (0.75 h), 294 ng/mL; in the series on Rat [2] (12 h) it was 4.64 ng/mL. The compound further showed a concentration in kidney with Rat [3] of 1950 ng/g.

Turning to `Cc1cccc(Nc2cc(Cl)nc(SCC(=O)O)n2)c1C`, the concentration in plasma in the series on Rat [4] came out at 2450 ng/mL; in the series with Rat [5] it was 401 ng/mL; with Rat [6], 118 ng/mL.

On to `CCCCOC(=O)c1ccccc1C(=O)O` [Mono-n-butyl phthalate], for which the concentration in plasma in the series on Rat [7] stood at 16800 ng/mL.

Consider `O=C(O)C(Cl)Cl` [dichloroacetic acid], for which the concentration in plasma came to 8110 ng/mL in the series on Rat [8] (20 min), 2680 ng/mL with Rat [8] (2 h), 3380 ng/mL with Rat [9] (10 min) and 3320 ng/mL in the series on Rat [9] (1.5 h).

Take `O=C(O)C(Cl)(Cl)Cl` [trichloroacetic acid]: the “amount in urine after dosing” value stood at 4.04 mg with dog (22 h), 1.08 mg in the series with dog (46 h) and 1.11 mg in the series on dog (70 h).

For `O=C(O)C(F)(F)C(F)(F)C(F)(F)C(F)(F)C(F)(F)C(F)(F)C(F)(F)C(F)(F)C(F)(F)F` [Perfluorodecanoic acid], the concentration in kidney is 57900 ng/g in the series on Rat [10] and 67300 ng/g in the series with Rat [12]. Also, the concentration in brain with Rat [11] came out at 2560 ng/g; in the series on Rat [13], 1220 ng/g; with Rat [14] it was 867 ng/g.

Regarding `O=C(O)CSCC(=O)O` [Thiodiglycolic Acid], the concentration in heart in the series on Rat [15] was found to be 383 ng/g; in the series with Rat [16], 1930 ng/g; with Rat [20], 3820 ng/g; in the series with Rat [23], 308 ng/g. Also, the concentration in liver with Rat [17] came to 940 ng/g. Moreover, the concentration in thymus was found to be 2260 ng/g with Rat [18] and 637 ng/g in the series with Rat [22]. Further, the concentration in plasma stood at 304 ng/mL with Rat [19] and 16300 ng/mL in the series on Rat [21].

`CCC1(c2ccccc2)C(=O)NC(=O)NC1=O` [Phenobarbital]: the concentration in plasma in the series on Rat [24] turned out to be 1540 ng/mL; in the series on Rat [25], 2260 ng/mL; in the series with Rat [26] it was 2210 ng/mL; in the series on Rat [27], 1060 ng/mL.

In the series with Rat [28], `ClCCOCOCCCl` [Bis 2-Chloroethoxy Methane] returned a concentration in heart of 158 ng/g. Besides, the concentration in thymus in the series on Rat [29] is 26300 ng/g; in the series with Rat [32] it was 174 ng/g; in the series with Rat [35], 49 ng/g. Moreover, the figures for the concentration in liver in the series with Rat [30], in the series with Rat [33] and in the series with Rat [36] were 135 ng/g, 161 ng/g and 70.7 ng/g, respectively. Moreover, the concentration in plasma worked out at 1320 ng/mL in the series with Rat [31] and 118 ng/mL in the series on Rat [34].
